From ChEMBL document CHEMBL3994675, “Carbamylmethyl Mercaptoacetate Thioether: A Novel Scaffold for the Development of L1 Metallo-β-lactamase Inhibitors” (ACS Med Chem Lett, 2017)
pIC50, pKi: −log10 of the molar value.

What was measured:
[1] = Inhibition of L1 (unknown origin) expressed in Escherichia coli BL21(DE3) using cefazolin as substrate preincubated for 30 mins followed by substrate addition by UV-Visible spectrophotometric method
Procedure, shortened: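 L1 IC50 measured in 30 mM Tris, pH 8.5, with cefazolin as substrate and inhibitor at 0.1–20 μM. Run in triplicate; mean ± SD reported.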

[2] = test system: Escherichia coli; assay: Growth inhibition of Escherichia coli DH10B harboring pBC SK(+)-L1 at 1024 ug/ml after 12 hrs macrodilution broth method; set-up: species or system K-12 substr. DH10B
Procedure, shortened: (§1)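 Cefazolin MIC determined for E. coli DH10B carrying pBC SK(+)-L1 and for E. coli not expressing L1, with and without compound.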

[3] = Inhibition of ImiS (unknown origin) expressed in Escherichia coli BL21(DE3) at 100 uM using imipenem as substrate preincubated for 30 mins followed by substrate addition by UV-Visible spectrophotometric method relative to control
Procedure, shortened: (§2)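 Purified enzyme preincubated with 100 μM inhibitor in its enzyme-specific buffer, then substrate added: 50 μM cefazolin for IMP-1 and L1, 40 μM imipenem for ImiS. Hydrolysis followed by UV-vis spectrophotometry. Preincubation times of 3–60 min were tested. % inhibition = activity without inhibitor (100%) minus residual activity.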

[4] = Inhibition of IMP1 (unknown origin) expressed in Escherichia coli BL21(DE3) at 100 uM using cefazolin as substrate preincubated for 30 mins followed by substrate addition by UV-Visible spectrophotometric method relative to control; procedure, shortened: as §2
[5] = Inhibition of L1 (unknown origin) expressed in Escherichia coli BL21(DE3) at 100 uM using cefazolin as substrate preincubated for 3 to 60 mins followed by substrate addition by UV-Visible spectrophotometric method relative to control; conditions: TDE = time-dependent effect; procedure, shortened: as §2
[6] = Mixed-type inhibition of L1 (unknown origin) expressed in Escherichia coli BL21(DE3) using varying levels of cefazolin as substrate preincubated for 30 mins followed by substrate addition by Michaelis-Menten plot analysis
[7] = Inhibition of L1 (unknown origin) expressed in Escherichia coli BL21(DE3) at 100 uM using cefazolin as substrate preincubated for 30 mins followed by substrate addition by UV-Visible spectrophotometric method relative to control; procedure, shortened: as §2
[8] = Inhibition of L1 (unknown origin) expressed in Escherichia coli DH10B harboring pBC SK(+)-L1 assessed as potentiation of cefazolin-induced antibacterial activity by measuring cefazolin MIC at 1024 ug/ml after 12 hrs macrodilution broth method
Procedure, shortened: (§3)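 Cefazolin MICs were read for E. coli DH10B carrying pBC SK(+)-L1 across a series of inhibitor concentrations. Cefazolin alone (no inhibitor) on the same strain served as the reference MIC. E. coli not expressing L1 was tested alongside as the susceptible comparator.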

[9] = Inhibition of ImiS (unknown origin) expressed in Escherichia coli BL21(DE3) at 100 uM using imipenem as substrate preincubated for 3 to 60 mins followed by substrate addition by UV-Visible spectrophotometric method relative to control; conditions: TDE = time-dependent effect; procedure, shortened: as §2
[10] = Inhibition of IMP1 (unknown origin) expressed in Escherichia coli BL21(DE3) at 100 uM using cefazolin as substrate preincubated for 3 to 60 mins followed by substrate addition by UV-Visible spectrophotometric method; conditions: TDE = time-dependent effect; procedure, shortened: as §2
[11] = test system: Escherichia coli; assay: Growth inhibition of Escherichia coli DH10B at 1024 ug/ml after 12 hrs macrodilution broth method; set-up: species or system K-12 substr. DH10B; procedure, shortened: as §1
[12] = test system: L929; assay: Cytotoxicity against mouse L929 cells assessed as reduction in cell viability up to 400 uM after 48 hrs by CCK assay; assay type: cell-based; conditions: l929, 48 h
Procedure, shortened: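 L-929 mouse fibroblasts exposed to compound at 12.5, 25, 50, 100, 200 and 400 μM working concentrations; cell viability measured.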

[13] = Inhibition of L1 (unknown origin) expressed in Escherichia coli DH10B harboring pBC SK(+)-L1 assessed as potentiation of cefazolin-induced antibacterial activity by measuring cefazolin MIC at 128 ug/ml after 12 hrs macrodilution broth method; procedure, shortened: as §3
[14] = Inhibition of L1 (unknown origin) expressed in Escherichia coli DH10B harboring pBC SK(+)-L1 assessed as potentiation of cefazolin-induced antibacterial activity by measuring cefazolin MIC at 16 ug/ml after 12 hrs macrodilution broth method; procedure, shortened: as §3
[15] = Inhibition of L1 (unknown origin) expressed in Escherichia coli DH10B harboring pBC SK(+)-L1 assessed as potentiation of cefazolin-induced antibacterial activity by measuring cefazolin MIC at 512 ug/ml after 12 hrs macrodilution broth method; procedure, shortened: as §3
[16] = Inhibition of L1 (unknown origin) expressed in Escherichia coli DH10B harboring pBC SK(+)-L1 assessed as potentiation of cefazolin-induced antibacterial activity by measuring cefazolin MIC at 32 ug/ml after 12 hrs macrodilution broth method; procedure, shortened: as §3
[17] = Inhibition of L1 (unknown origin) expressed in Escherichia coli DH10B harboring pBC SK(+)-L1 assessed as potentiation of cefazolin-induced antibacterial activity by measuring cefazolin MIC at 64 ug/ml after 12 hrs macrodilution broth method; procedure, shortened: as §3
[18] = Inhibition of L1 (unknown origin) expressed in Escherichia coli DH10B harboring pBC SK(+)-L1 assessed as potentiation of cefazolin-induced antibacterial activity by measuring cefazolin MIC at 256 ug/ml after 12 hrs macrodilution broth method; procedure, shortened: as §3
[19] = Inhibition of L1 (unknown origin) expressed in Escherichia coli DH10B harboring pBC SK(+)-L1 assessed as potentiation of cefazolin-induced antibacterial activity by measuring cefazolin MIC at 8 ug/ml after 12 hrs macrodilution broth method; procedure, shortened: as §3
[20] = Inhibition of L1 (unknown origin) expressed in Escherichia coli DH10B harboring pBC SK(+)-L1 assessed as potentiation of cefazolin-induced antibacterial activity by measuring cefazolin MIC at 4 ug/ml after 12 hrs macrodilution broth method; procedure, shortened: as §3
[21] = Inhibition of L1 (unknown origin) expressed in Escherichia coli DH10B harboring pBC SK(+)-L1 assessed as potentiation of cefazolin-induced antibacterial activity by measuring fold reduction in cefazolin MIC at 1024 ug/ml after 12 hrs macrodilution broth method relative to cefazolin alone; procedure, shortened: as §3
[22] = Chemical stability in pH 9 Tris buffer after 4 days by UV-Visible spectral analysis; assay type: physicochemical; conditions: pH 9, 96 h
Procedure, shortened: (§4)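 Compounds incubated in aqueous solution at pH 5.0, 7.0 and 9.0 for 4 days; stability followed by UV-vis spectra.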

[23] = Chemical stability in pH 7 Tris buffer after 4 days by UV-Visible spectral analysis; assay type: physicochemical; conditions: pH 7, 96 h; procedure, shortened: as §4
[24] = Chemical stability in pH 5 Tris buffer after 4 days by UV-Visible spectral analysis; assay type: physicochemical; conditions: pH 5, 96 h; procedure, shortened: as §4

CCc1ccccc1NC(=O)CSCC(=O)[O-].[K+]
pIC50 [1]: 6.23 | growth inhibition (GI) [2]: Non-Toxic | inhibition [3]: 21% | inhibition [4]: 80% | inhibition [5]: Tde | pKi [6]: 5.43 | inhibition [7]: 92% | MIC [8]: 16 µg/mL | inhibition [9]: Tde | inhibition [10]: Tde | growth inhibition (GI) [11]: Non-Toxic

Cc1ccccc1NC(=O)CSCC(=O)[O-].[K+]
pIC50 [1]: 6.34 | growth inhibition (GI) [2]: Non-Toxic | inhibition [3]: 24% | inhibition [4]: 50% | inhibition [5]: Tde | inhibition [7]: 95% | MIC [8]: 16 µg/mL | inhibition [9]: Tde | inhibition [10]: Tde | growth inhibition (GI) [11]: Non-Toxic

O=C([O-])CSCC(=O)NCc1ccccc1.[K+]
pIC50 [1]: 6.34 | growth inhibition (GI) [2]: Non-Toxic | inhibition [3]: 21% | inhibition [4]: 51% | inhibition [5]: Tde | inhibition [7]: 97% | MIC [8]: 16 µg/mL | inhibition [9]: Tde | inhibition [10]: Tde | growth inhibition (GI) [11]: Non-Toxic

O=C([O-])CSCC(=O)Nc1cccc(Cl)c1.[K+]
pIC50 [1]: 5.70 | growth inhibition (GI) [2]: Non-Toxic | inhibition [3]: 34% | inhibition [4]: 48% | inhibition [5]: Tde | pKi [6]: 4.50 | inhibition [7]: 79% | MIC [8]: 16 µg/mL | inhibition [9]: Tde | inhibition [10]: Tde | growth inhibition (GI) [11]: Non-Toxic

O=C([O-])CSCC(=O)Nc1ccc(C(=O)O)cc1.[K+]
pIC50 [1]: 5.12 | growth inhibition (GI) [2]: Non-Toxic | inhibition [3]: 87% | inhibition [4]: 71% | inhibition [5]: Tde | inhibition [7]: 75% | MIC [8]: 16 µg/mL | inhibition [9]: Tde | inhibition [10]: Tde | growth inhibition (GI) [11]: Non-Toxic

O=C([O-])CSCC(=O)Nc1ccccc1.[K+]
pIC50 [1]: 6.01 | growth inhibition (GI) [2]: Non-Toxic | inhibition [3]: 18% | Activity [12]: Non-Toxic | inhibition [4]: 43% | inhibition [5]: Tde | inhibition [7]: 92% | MIC [8]: 16 µg/mL | inhibition [9]: Tde | inhibition [10]: Tde | growth inhibition (GI) [11]: Non-Toxic

O=C([O-])CSCC(=O)Nc1ccc([N+](=O)[O-])cc1.[K+]
pIC50 [1]: < 4.70 | growth inhibition (GI) [2]: Non-Toxic | MIC [13]: 8 µg/mL | inhibition [3]: 85% | MIC [14]: 16 µg/mL | MIC [15]: 8 µg/mL | inhibition [4]: 45% | inhibition [5]: Tde | MIC [16]: 16 µg/mL | inhibition [7]: 71% | MIC [17]: 16 µg/mL | MIC [8]: 2 µg/mL | MIC [18]: 8 µg/mL | MIC [19]: 16 µg/mL | inhibition [9]: Tde | MIC [20]: 16 µg/mL | inhibition [10]: Tde | growth inhibition (GI) [11]: Non-Toxic | fold change (FC) [21]: 8

CCCCNC(=O)CSCC(=O)[O-].[K+]
pIC50 [1]: 5.91 | growth inhibition (GI) [2]: Non-Toxic | inhibition [3]: 20% | inhibition [4]: 55% | inhibition [5]: Tde | inhibition [7]: 89% | MIC [8]: 16 µg/mL | inhibition [9]: Tde | inhibition [10]: Tde | growth inhibition (GI) [11]: Non-Toxic

O=C([O-])CSCC(=O)Nc1ccc(Cl)cc1.[K+]
pIC50 [1]: 4.70 | growth inhibition (GI) [2]: Non-Toxic | inhibition [3]: 25% | inhibition [4]: 48% | inhibition [5]: Tde | inhibition [7]: 73% | MIC [8]: 16 µg/mL | inhibition [9]: Tde | inhibition [10]: Tde | growth inhibition (GI) [11]: Non-Toxic

O=C([O-])CSCC(=O)Nc1ccccc1O.[K+]
pIC50 [1]: 6.24 | growth inhibition (GI) [2]: Non-Toxic | inhibition [3]: 74% | inhibition [4]: 40% | inhibition [5]: Tde | inhibition [7]: 95% | MIC [8]: 8 µg/mL | inhibition [9]: Tde | inhibition [10]: Tde | growth inhibition (GI) [11]: Non-Toxic

O=C([O-])CSCC(=O)Nc1ccccc1[N+](=O)[O-].[K+]
pIC50 [1]: 5.38 | growth inhibition (GI) [2]: Non-Toxic | inhibition [3]: 21% | Activity [12]: Non-Toxic | inhibition [4]: 44% | inhibition [5]: Tde | inhibition [7]: 77% | MIC [8]: 16 µg/mL | inhibition [9]: Tde | inhibition [10]: Tde | growth inhibition (GI) [11]: Non-Toxic

CCCCc1ccc(NC(=O)CSCC(=O)[O-])cc1.[K+]
pIC50 [1]: 6.37 | growth inhibition (GI) [2]: Non-Toxic | MIC [13]: 16 µg/mL | inhibition [3]: 29% | MIC [14]: 16 µg/mL | MIC [15]: 8 µg/mL | inhibition [4]: 64% | inhibition [5]: Tde | MIC [16]: 16 µg/mL | inhibition [7]: 97% | MIC [17]: 16 µg/mL | MIC [8]: 2 µg/mL | MIC [18]: 8 µg/mL | MIC [19]: 16 µg/mL | inhibition [9]: Tde | MIC [20]: 16 µg/mL | inhibition [10]: Tde | growth inhibition (GI) [11]: Non-Toxic | fold change (FC) [21]: 8

CC(C)(C)NC(=O)CSCC(=O)[O-].[K+]
pIC50 [1]: 6.12 | growth inhibition (GI) [2]: Non-Toxic | inhibition [3]: 21% | Activity [12]: Non-Toxic | inhibition [4]: 69% | inhibition [5]: Tde | inhibition [7]: 91% | MIC [8]: 16 µg/mL | inhibition [9]: Tde | inhibition [10]: Tde | growth inhibition (GI) [11]: Non-Toxic

CC(C)CNC(=O)CSCC(=O)[O-].[K+]
pIC50 [1]: 5.42 | growth inhibition (GI) [2]: Non-Toxic | inhibition [3]: 23% | inhibition [4]: 59% | inhibition [5]: Tde | inhibition [7]: 78% | MIC [8]: 16 µg/mL | inhibition [9]: Tde | inhibition [10]: Tde | growth inhibition (GI) [11]: Non-Toxic

O=C([O-])CSCC(=O)Nc1ccccc1Cl.[K+]
pIC50 [1]: 5.98 | growth inhibition (GI) [2]: Non-Toxic | inhibition [3]: 39% | Stability [22]: Unstable | inhibition [4]: 53% | inhibition [5]: Tde | inhibition [7]: 80% | Stability [23]: Unstable | MIC [8]: 16 µg/mL | Stability [24]: Unstable | inhibition [9]: Tde | inhibition [10]: Tde | growth inhibition (GI) [11]: Non-Toxic
